According to ChEMBL document CHEMBL4017509, “A Dual Modulator of Farnesoid X Receptor and Soluble Epoxide Hydrolase To Counter Nonalcoholic Steatohepatitis” (J Med Chem, 2017):
Activity calls are given as the source filed them. No cut-off for these calls is given here.

Assays:
Bile acid receptor [1] = biological target: T1, Bile acid receptor (Homo sapiens, UniProt Q96RI1); assay: Transactivation of human FXR expressed in human HeLa cells co-expressing BSEP after 24 hrs by dual-glo luciferase reporter gene assay; format: cell-based
T1 sequence (Q96RI1 whole entry): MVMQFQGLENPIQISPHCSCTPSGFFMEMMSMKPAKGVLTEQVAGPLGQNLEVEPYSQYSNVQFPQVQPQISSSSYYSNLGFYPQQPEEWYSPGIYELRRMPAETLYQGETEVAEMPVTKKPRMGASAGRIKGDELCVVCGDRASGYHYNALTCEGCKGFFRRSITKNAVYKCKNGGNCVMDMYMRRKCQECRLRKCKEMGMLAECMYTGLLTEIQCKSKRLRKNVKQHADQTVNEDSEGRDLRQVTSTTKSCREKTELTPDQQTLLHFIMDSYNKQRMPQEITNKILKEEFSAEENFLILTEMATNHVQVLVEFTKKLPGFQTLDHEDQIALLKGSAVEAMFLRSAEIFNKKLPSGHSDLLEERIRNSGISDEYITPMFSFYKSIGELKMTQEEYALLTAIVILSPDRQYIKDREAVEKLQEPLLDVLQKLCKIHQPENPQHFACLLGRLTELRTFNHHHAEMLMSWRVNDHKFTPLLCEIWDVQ
Summary of the method: (§1)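 HeLa cells in DMEM/10% FCS at 37 °C, 5% CO2; switched to 0.5% charcoal-stripped FCS before calcium phosphate co-transfection with pcDNA3-hFXR, pSG5-hRXR, BSEP promoter–firefly luciferase reporter and pRL-SV40 renilla. Compound in 0.1% DMSO, phenol red-free medium, 24 h.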

[2] = biological target: T2, Bifunctional epoxide hydrolase 2 (Homo sapiens, UniProt P34913); assay: Inhibition of recombinant human sEH using PHOME as substrate preincubated for 30 mins followed by substrate addition measured for 30 mins by fluorescence photometric method; settings: read-out: IC50
T2 sequence (P34913 whole entry): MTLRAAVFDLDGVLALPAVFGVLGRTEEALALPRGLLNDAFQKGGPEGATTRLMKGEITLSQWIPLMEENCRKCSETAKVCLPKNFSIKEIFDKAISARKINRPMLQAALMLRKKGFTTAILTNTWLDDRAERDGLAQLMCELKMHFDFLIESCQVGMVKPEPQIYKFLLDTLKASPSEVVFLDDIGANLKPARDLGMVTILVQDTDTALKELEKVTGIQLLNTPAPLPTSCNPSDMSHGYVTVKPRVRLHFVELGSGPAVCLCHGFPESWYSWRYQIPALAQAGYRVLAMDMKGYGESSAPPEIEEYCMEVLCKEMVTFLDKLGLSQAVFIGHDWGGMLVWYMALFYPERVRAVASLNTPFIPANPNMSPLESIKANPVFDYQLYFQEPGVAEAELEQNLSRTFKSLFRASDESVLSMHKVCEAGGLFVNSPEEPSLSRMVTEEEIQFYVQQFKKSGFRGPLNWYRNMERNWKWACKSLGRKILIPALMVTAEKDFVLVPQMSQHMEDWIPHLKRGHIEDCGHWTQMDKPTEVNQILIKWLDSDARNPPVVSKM
Summary of the method: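 Recombinant human sEH in Bis-Tris buffer pH 7, 0.1 mg/mL BSA, 0.01% Triton X-100 (final), preincubated 30 min at room temperature with compound (1% DMSO final). PHOME added at 50 μM final; 6-methoxynaphthaldehyde fluorescence read each minute for 30 min.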

[3] = biological target: T3, Bile acid receptor (Homo sapiens) (UniProt Q96RI1); assay: Transactivation of human FXR expressed in human HeLa cells co-expressing BSEP at 50 uM after 24 hrs by dual-glo luciferase reporter gene assay relative to GW4064; format: cell-based; summary of the method: as §1
T3 sequence (whole entry): T1 sequence (Q96RI1 whole entry)

[4] = Aqueous solubility of compound at 5 mg after 24 hrs by HPLC analysis; format: physicochemical
Bile acid receptor [5] = biological target: T1, Bile acid receptor; assay: Transactivation of FXR in human HepG2 cells assessed as CYP7A1 mRNA expression at 3 uM after 8 to 16 hrs by SYBR green based qRT-PCR analysis relative to DMSO control; format: ADME, cell-based
Summary of the method: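 HepG2 cells treated 8 or 16 h with compound or 0.1% DMSO, washed in cold PBS, RNA extracted; SYBR Green qRT-PCR in duplicate, ≥4 independent experiments (n = 3 for CD36/FAM3A). ΔΔCt method with GAPDH reference; expression as % of vehicle (100%). Pioglitazone 1 μM used as positive control for the PPARγ genes.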

[6] = biological target: T4, Bifunctional epoxide hydrolase 2 (Homo sapiens) (UniProt P34913); assay: Inhibition of sEH in human HepG2 cells assessed as NF-kappaB mRNA expression at 1 uM after 8 to 16 hrs by SYBR green based qRT-PCR analysis relative to DMSO control; format: cell-based
T4 sequence (whole entry): T2 sequence (P34913 whole entry)
Summary of the method: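 HepG2 cells treated with compound or 0.1% DMSO vehicle; NF-κB mRNA quantified by SYBR Green qRT-PCR, comparative ΔΔCt with GAPDH reference; expressed as % of vehicle (100%).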

[7] = biological target: T4, Bifunctional epoxide hydrolase 2 (Homo sapiens); assay: Inhibition of sEH in human HuT-78 cells assessed as reduction in Pam3CSK4-stimulated TNFalpha release preincubated for 24 hrs followed by Pam3CSK4 addition measured after 18 hrs by ELISA; format: cell-based
Summary of the method: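 HuT-78 cells in RPMI 1640 with 10% heat-inactivated FCS, 2.0 × 10^6 cells/well, exposed to compound (0.1% DMSO) for 24 h; medium then replaced with fresh compound plus Pam3CSK4 20 ng/mL for 18 h; supernatant TNFα measured by ELISA (absorbance 450 nm); each concentration repeated independently at least three times.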

[8] = biological target: T3, Bile acid receptor (Homo sapiens); assay: Transactivation of FXR in human HepG2 cells assessed as FGF19 mRNA expression at 1 uM after 8 to 16 hrs by SYBR green based qRT-PCR analysis relative to DMSO control; format: cell-based
Summary of the method: (§2)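 HepG2 cells incubated with test compound (0.1 and 1 μM) or 0.1% DMSO for 8 or 16 h, washed in cold PBS, RNA extracted; target mRNA by SYBR Green qRT-PCR, duplicate samples, ≥4 independent experiments; comparative ΔΔCt with GAPDH reference, vehicle set as 100%.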

[9] = biological target: T3, Bile acid receptor (Homo sapiens); assay: Transactivation of FXR in human HepG2 cells assessed as BSEP mRNA expression at 1 uM after 8 to 16 hrs by SYBR green based qRT-PCR analysis relative to DMSO control; format: cell-based; summary of the method: as §2
[10] = biological target: T3, Bile acid receptor (Homo sapiens); assay: Transactivation of FXR in human HepG2 cells assessed as SHP mRNA expression at 1 uM after 8 to 16 hrs by SYBR green based qRT-PCR analysis relative to DMSO control; format: cell-based; summary of the method: as §2
[11] = biological target: T3, Bile acid receptor (Homo sapiens); assay: Transactivation of FXR in human HepG2 cells assessed as SREBP1c mRNA expression at 1 uM after 8 to 16 hrs by SYBR green based qRT-PCR analysis relative to DMSO control; format: cell-based; summary of the method: as §2
[12] = biological target: T4, Bifunctional epoxide hydrolase 2 (Homo sapiens); assay: Inhibition of sEH in primary human monocytes-derived macrophages assessed as reduction in LPS-stimulated IL-12p70 release at 1 uM after 16 hrs by cytometric bead array method; format: cell-based
Summary of the method: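 Human blood monocytes isolated by dextran sedimentation/Nycoprep and adherence, differentiated to macrophages with GM-CSF 10 ng/mL for 7 days plus IFNγ 10 ng/mL for final 48 h; stimulated with LPS 100 ng/mL together with compound for 16 h; supernatant IL-12p70 measured by cytometric bead array on flow cytometer.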

[13] = biological target: T4, Bifunctional epoxide hydrolase 2 (Homo sapiens); assay: Inhibition of sEH in human HepG2 cells assessed as NF-kappaB mRNA expression at 10 uM after 8 to 16 hrs by SYBR green based qRT-PCR analysis relative to DMSO control; format: cell-based
[14] = biological target: T4, Bifunctional epoxide hydrolase 2 (Homo sapiens); assay: Inhibition of sEH in primary human monocytes-derived macrophages assessed as reduction in LPS-stimulated IL-12p70 release at 10 uM after 16 hrs by cytometric bead array method; format: cell-based
Summary of the method: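 Blood monocytes isolated by dextran sedimentation and Nycoprep gradient, adherence-selected 1 h, differentiated with GM-CSF 10 ng/mL for 7 days plus IFNγ 10 ng/mL for last 48 h. Stimulated with LPS 100 ng/mL plus compound for 16 h; supernatant IL-10 and IL-12p70 measured by cytometric bead array flow cytometry.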

CC(C)(C)c1ccc(C(=O)NCc2ccc(NC(=O)C(F)(F)F)cc2Cl)cc1
EC50 (Bile acid receptor [1]): 0.014 µM | IC50 [2]: 0.0089 µM | Emax [3]: 21% | solubility at 24 h [4]: < 0.1 µg/mL

CC(C)c1onc(-c2c(Cl)cccc2Cl)c1COc1ccc(/C=C/c2cccc(C(=O)O)c2)c(Cl)c1
Activity (Bile acid receptor [5]): 0.03%

CC[C@H]1[C@@H](O)[C@@H]2[C@H](CC[C@]3(C)[C@@H]([C@H](C)CCC(=O)O)CC[C@@H]23)[C@@]2(C)CC[C@@H](O)C[C@@H]12
inhibition [6]: 29% | inhibition [7]: inactive | Activity [8]: 640% | Activity [9]: 970% | Activity [10]: 416% | Activity [11]: 51% | inhibition [12]: Active

O=C(Nc1ccc(I)cc1)NC1CCCCC1
inhibition [13]: 22.9% | inhibition [14]: Active
